Test results published in ChEMBL document CHEMBL1124476, “1-(2-aminoethyl)-6-aryl-4H- [1,2,4]triazolo[4,3-a][1,4]benzodiazepines with diuretic and natriuretic activity” (J Med Chem, 1989).

Tests used:
[1] = Diuretic activity at 40 mg/kg (screening dose-105.3 umol/kg) in […] in a one stage experiment; T/C = urine vol of treated rats / urine vol of control rats; format: functional
In short: (§1)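 40 mg/kg given by gavage in 25 mL/kg 0.9% saline with 0.5% (carboxymethyl)cellulose. Four rats per agent, two per metabolism cage; 20 controls; 5 h urine. T/C = treated/control urine volume. Stage-1 T/C of 1.66 or more leads to stage 2; product T/C1·T/C2 of 3.34 or more counts as active.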

[2] = Diuretic activity at 40 mg/kg (screening dose-103.9 umol/kg) in […] in a one stage experiment; T/C = urine vol of treated rats / urine vol of control rats; format: functional; in short: as §1
[3] = Diuretic activity at 40 mg/kg (screening dose-77.5 umol/kg) in […] in a one stage experiment; T/C = urine vol of treated rats / urine vol of control rats; format: functional; in short: as §1
[4] = Diuretic activity at 40 mg/kg (screening dose-82.5 umol/kg) in […] in a one stage experiment; T/C = urine vol of treated rats / urine vol of control rats; format: functional; in short: as §1
Rattus norvegicus [5] = organism: Rattus norvegicus; experiment: […]; format: ADME, organism-based, Urine; parameters: dose 0.3 mg/kg, route oral; conditions: in vivo, po, 0.3 mg/kg
In short: (§2)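 Dose-response test in male Sprague-Dawley rats of about 160 g, fasted 24 h, with water withheld 1½ h before and during the test. Each rat got a single gavage of 25 mL/kg 0.9% saline with 0.5% carboxymethylcellulose carrying the agent (0.3–100 mg/kg range). Rats were housed two per metabolism cage, and urine was collected for 5 h. Mean urine volume (mL) was compared with controls (P < 0.05).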

Rattus norvegicus [6] = experiment: Mean excretion of sodium in conscious rats at a dose of 30 mg/kg given orally; format: ADME, organism-based; parameters: dose 30 mg/kg, route oral; conditions: in vivo, po
In short: (§3)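 Male Sprague-Dawley rats, about 160 g, fasted 24 h and water withheld 1 1/2 h beforehand; food and water withheld during the test. Dosing by gavage with 25 mL/kg 0.9% saline containing 0.5% (carboxymethyl)cellulose, agent dissolved or suspended. Three cages of two rats each per dose, held in metabolism cages. Urine collected over 5 h. Volume given in mL, Na+ in mequiv. Significance versus control at P < 0.05.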

[7] = Diuretic activity at 40 mg/kg (screening dose-87.7 umol/kg) in […] in a one stage experiment; T/C = urine vol of treated rats / urine vol of control rats; format: functional; in short: as §1
Rattus norvegicus [8] = experiment: Mean excretion of potassium in conscious rats at a dose of 3.0 mg/kg given orally; format: ADME, organism-based; parameters: dose 3 mg/kg, route oral; conditions: in vivo, po
In short: (§4)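 Secondary dose-response in male Sprague-Dawley rats (~160 g), fasted and hydrated as in the primary screen. Oral gavage at 0.3-100 mg/kg in 25 mL/kg saline/0.5% CMC, three cages of two rats per dose. Urine collected 5 h; Na, K, Cl, HCO3 measured. Values are mean excretion (mequiv), compared with controls at P < 0.05.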

Rattus norvegicus [9] = experiment: Mean excretion of […] in conscious rats at a dose of 1.0 mg/kg given orally; format: ADME, organism-based; parameters: dose 1 mg/kg, route oral; conditions: in vivo, po; in short: as §3
Rattus norvegicus [10] = experiment: Mean excretion of sodium in conscious rats at a dose of 100 mg/kg given orally; format: ADME, organism-based; parameters: dose 100 mg/kg, route oral; conditions: in vivo, po; in short: as §3
Rattus norvegicus [11] = organism: Rattus norvegicus; experiment: […]; format: ADME, organism-based, Urine; parameters: dose 30 mg/kg, route oral; conditions: in vivo, po, 30 mg/kg; in short: as §3
Rattus norvegicus [12] = experiment: Mean excretion of potassium in conscious rats at a dose of 0.3 mg/kg given orally; format: ADME, organism-based; parameters: dose 0.3 mg/kg, route oral; conditions: in vivo, po; in short: as §4
Rattus norvegicus [13] = experiment: Mean excretion of chloride in conscious rats at a dose of 100 mg/kg given orally; format: ADME, organism-based; parameters: dose 100 mg/kg, route oral; conditions: in vivo, po; in short: as §4
Rattus norvegicus [14] = experiment: Mean excretion of chloride in conscious rats at a dose of 1.0 mg/kg given orally; format: ADME, organism-based; parameters: dose 1 mg/kg, route oral; conditions: in vivo, po; in short: as §4
Rattus norvegicus [15] = organism: Rattus norvegicus; experiment: […]; format: ADME, organism-based, Urine; parameters: dose 1 mg/kg, route oral; conditions: in vivo, po, 1 mg/kg; in short: as §2
Rattus norvegicus [16] = organism: Rattus norvegicus; experiment: […]; format: ADME, organism-based, Urine; parameters: dose 10 mg/kg, route oral; conditions: in vivo, po, 10 mg/kg; in short: as §3
Rattus norvegicus [17] = experiment: Mean excretion of potassium in conscious rats at a dose of 10 mg/kg given orally; format: ADME, organism-based; parameters: dose 10 mg/kg, route oral; conditions: in vivo, po; in short: as §4
Rattus norvegicus [18] = experiment: Mean excretion of potassium in conscious rats at a dose of 100 mg/kg given orally; format: ADME, organism-based; parameters: dose 100 mg/kg, route oral; conditions: in vivo, po; in short: as §4
Rattus norvegicus [19] = organism: Rattus norvegicus; experiment: […]; format: ADME, organism-based, Urine; parameters: dose 100 mg/kg, route oral; conditions: in vivo, po, 100 mg/kg; in short: as §3
Rattus norvegicus [20] = experiment: Mean excretion of chloride in conscious rats at a dose of 10 mg/kg given orally; format: ADME, organism-based; parameters: dose 10 mg/kg, route oral; conditions: in vivo, po; in short: as §4
Rattus norvegicus [21] = experiment: Mean excretion of sodium in conscious rats at a dose of 10 mg/kg given orally; format: ADME, organism-based; parameters: dose 10 mg/kg, route oral; conditions: in vivo, po; in short: as §3
Rattus norvegicus [22] = experiment: Mean excretion of chloride in conscious rats at a dose of 30 mg/kg given orally; format: ADME, organism-based; parameters: dose 30 mg/kg, route oral; conditions: in vivo, po; in short: as §4
Rattus norvegicus [23] = experiment: Mean excretion of Cl- in conscious rats at a dose of 0.3 mg/kg given orally; format: ADME, organism-based, Urine; parameters: dose 0.3 mg/kg, route oral; conditions: in vivo, po; in short: as §2
[24] = Diuretic activity at 40 mg/kg (screening dose 87.7 umol/kg) in […] in a two stage experiment; T/C1.2 = urine vol of treated rats / urine vol of control rats; format: functional; in short: as §1
Rattus norvegicus [25] = experiment: Mean excretion of chloride in conscious rats at a dose of 3.0 mg/kg given orally; format: ADME, organism-based; parameters: dose 3 mg/kg, route oral; conditions: in vivo, po; in short: as §4
Rattus norvegicus [26] = experiment: Mean excretion of potassium in conscious rats at a dose of 30 mg/kg given orally; format: ADME, organism-based; parameters: dose 30 mg/kg, route oral; conditions: in vivo, po; in short: as §4
Rattus norvegicus [27] = experiment: Mean excretion of potassium in conscious rats at a dose of 1.0 mg/kg given orally; format: ADME, organism-based; parameters: dose 1 mg/kg, route oral; conditions: in vivo, po; in short: as §4
Rattus norvegicus [28] = experiment: Mean excretion of sodium in conscious rats at a dose of 0.3 mg/kg given orally; format: ADME, organism-based; parameters: dose 0.3 mg/kg, route oral; conditions: in vivo, po; in short: as §3
Rattus norvegicus [29] = experiment: Mean excretion of sodium in conscious rats at a dose of 3.0 mg/kg given orally; format: ADME, organism-based; parameters: dose 3 mg/kg, route oral; conditions: in vivo, po; in short: as §3
Rattus norvegicus [30] = organism: Rattus norvegicus; experiment: […]; format: ADME, organism-based, Urine; parameters: dose 3 mg/kg, route oral; conditions: in vivo, po, 3 mg/kg; in short: as §3
[31] = Diuretic activity at 40 mg/kg (screening dose-61.3 umol/kg) in […] in a one stage experiment; T/C = urine vol of treated rats / urine vol of control rats; format: functional; in short: as §1

With `CC(CN(C)C)c1nnc2n1-c1ccc(Cl)cc1C(c1ccccc1)=NC2` (stereo unspecified) the “T/C 1” value [1] was 1.25.
With `Clc1ccc2c(c1)C(c1ccccc1)=NCc1nnc(Cc3ccccc3)n1-2` the “T/C 1” value [2] was 0.96.
In the case of `Clc1ccc2c(c1)C(c1ccccc1)=NCc1nnc(C(CN3CCOCC3)c3ccccc3)n1-2` (stereo unspecified), the “T/C 1” value [3] is reported as 1.46.
With `COC(CN(C)C)c1nnc2n1-c1ccc(Cl)cc1C(c1ccccc1)=NC2` (stereo unspecified) the “T/C 1” value [4] was 1.32.
For `CC1N=C(c2ccccc2)c2cc(Cl)ccc2-n2c1nnc2C(CN(C)C)c1ccccc1` (stereo unspecified), the Mean urine volume (Rattus norvegicus [5]) was 3.97 mL, the “Mean excretion of Na+” value (Rattus norvegicus [6]) was 1.65 m equiv and the “T/C 1” value [7] was 3.05. The “Mean excretion of K+” value (Rattus norvegicus [8]) was 0.24 m equiv, the “Mean excretion of Na+” value (Rattus norvegicus [9]) was 0.82 m equiv and the “Mean excretion of Na+” value (Rattus norvegicus [10]) was 2.04 m equiv. The Mean urine volume (Rattus norvegicus [11]) was 9.56 mL, the “Mean excretion of K+” value (Rattus norvegicus [12]) was 0.24 m equiv and the “Mean excretion of Cl-” value (Rattus norvegicus [13]) was 1.9 m equiv. For the same molecule, the “Mean excretion of Cl-” value (Rattus norvegicus [14]) was 0.86 m equiv, the Mean urine volume (Rattus norvegicus [15]) was 4.39 mL and the Mean urine volume (Rattus norvegicus [16]) was 7.53 mL. For the same molecule, the “Mean excretion of K+” value (Rattus norvegicus [17]) was 0.22 m equiv, the “Mean excretion of K+” value (Rattus norvegicus [18]) was 0.21 m equiv and the Mean urine volume (Rattus norvegicus [19]) was 10.66 mL. The “Mean excretion of Cl-” value (Rattus norvegicus [20]) was 1.33 m equiv, the “Mean excretion of Na+” value (Rattus norvegicus [21]) was 1.33 m equiv and the “Mean excretion of Cl-” value (Rattus norvegicus [22]) was 1.64 m equiv. For the same molecule, the “Mean excretion of Cl-” value (Rattus norvegicus [23]) was 0.82 m equiv, the “T/C 1.2” value [24] was 7.05 and the “Mean excretion of Cl-” value (Rattus norvegicus [25]) was 0.91 m equiv. The “Mean excretion of K+” value (Rattus norvegicus [26]) was 0.24 m equiv, the “Mean excretion of K+” value (Rattus norvegicus [27]) was 0.19 m equiv and the “Mean excretion of Na+” value (Rattus norvegicus [28]) was 0.74 m equiv. For the same molecule, the “Mean excretion of Na+” value (Rattus norvegicus [29]) was 0.86 m equiv and the Mean urine volume (Rattus norvegicus [30]) was 4.96 mL.
In the case of `CN1CCN(CC(c2ccccc2)c2nnc3n2-c2ccc(Cl)cc2C(c2ccccc2)=NC3)CC1.I` (stereo unspecified), the “T/C 1” value [31] is reported as 1.02.
